Measured values: ChEMBL document CHEMBL1128453, “Peptidyl alpha-ketoheterocyclic inhibitors of human neutrophil elastase. 3. In vitro and in vivo potency of a series of peptidyl alpha-ketobenzoxazoles” (J Med Chem, 1995)

Legend:
Neutrophil elastase = target: T1, Neutrophil elastase (Homo sapiens, UniProt P08246); test: Inhibition of human neutrophil elastase-catalyzed hydrolysis of the synthetic substrate MeO-Suc-Ala-Ala-Pro-Val-pNa
T1 sequence (P08246 whole entry): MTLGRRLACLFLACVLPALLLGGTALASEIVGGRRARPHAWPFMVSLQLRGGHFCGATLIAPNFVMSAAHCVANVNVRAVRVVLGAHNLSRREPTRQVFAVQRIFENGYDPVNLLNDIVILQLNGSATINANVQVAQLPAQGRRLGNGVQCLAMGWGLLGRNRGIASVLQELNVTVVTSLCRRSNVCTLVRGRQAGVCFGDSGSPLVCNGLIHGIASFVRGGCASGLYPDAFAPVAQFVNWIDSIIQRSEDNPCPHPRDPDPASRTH

[1] = Percent reduction in leukocytes following elastase challenge/treatment.; assay type: functional; parameters: concentration or dose not given beside the values
Outline: (§1)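 Male Syrian hamsters (90–110 g), anaesthetised with brevital sodium (30 mg/kg ip), received intratracheal HNE (400 μg in 0.01 M PBS). Test agent was given intratracheally, either admixed with the enzyme or predosed (shortest interval 6 h). Dose interval is the longest with significant lesion inhibition. At 24 h, wet lung weight/body weight and lavage red/white cells (Coulter) were measured. Results are % reduction scaled between the HNE and saline controls (p = 0.05).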

[2] = target: T2, Neutrophil elastase (Homo sapiens) (UniProt P08246); conditions: Lung
T2 sequence (whole entry): T1 sequence (P08246 whole entry)

[3] = Percentage reduction in erythrocytes following elastase challenge/treatment.; assay type: functional; parameters: concentration or dose not given beside the values; outline: as §1
[4] = Evaluated for the percent reduction relative to HNE and saline controls of red blood cells; assay type: functional; outline: as §1
[5] = Evaluated for the percent reduction relative to HNE and saline controls of white blood cells; assay type: functional; outline: as §1
Cricetinae gen. sp. [6] = test: Compound is evaluated for wet lung weight (LW) relative to body weight (Bw).Value is statistically significant relative to control (p = 0.05).; assay type: functional; outline: as §1
[7] = Evaluated for the percent reduction relative to HNE and saline controls of red blood cells. An asterisk (*) indicates (p = 0.05).; assay type: functional; outline: as §1
Cricetinae gen. sp. [8] = test: Dose interval reported as the longest interval at which significant inhibition of HNE induced uM Dose of HNE used was 400 ug/hamster; assay type: functional; outline: as §1

| Compound | Ki (Neutrophil elastase) [nM] | Reduction [1] [%] | Lw/Bw [2] | Reduction [3] [%] | also measured |
| --- | --- | --- | --- | --- | --- |
| COc1ccc2oc(C(=O)[C@@H](NC(=O)[C@@H]3CCCN3C(=O)[C@@H](NC(=O)OCc3ccccc3)C(C)C)C(C)C)nc2c1 | 1.9 |  |  |  |  |
| COc1ccc2oc(C(=O)[C@@H](NC(=O)[C@@H]3CCCN3C(=O)[C@@H](NC(=O)c3ccc(C(=O)NS(=O)(=O)c4ccc(Cl)cc4)cc3)C(C)C)C(C)C)nc2c1 | 0.66 | 24 | 48 | 21 |  |
| COC(=O)c1ccc2oc(C(=O)[C@@H](NC(=O)[C@@H]3CCCN3C(=O)[C@@H](NC(=O)c3ccc(NS(=O)(=O)C(F)(F)F)cc3)C(C)C)C(C)C)nc2c1 | 0.3 | 77 | 71 | 82 |  |
| COC(=O)c1ccc2oc(C(=O)[C@@H](NC(=O)[C@@H]3CCCN3C(=O)[C@@H](NC(=O)c3ccc(NC(=O)NS(=O)(=O)c4ccc(Cl)cc4)cc3)C(C)C)C(C)C)nc2c1 | 0.06 | -31 | 48 | 13 |  |
| CC(C)[C@H](NC(=O)[C@@H]1CCCN1C(=O)[C@@H](NC(=O)c1ccc(C(=O)NS(=O)(=O)c2ccc(Cl)cc2)cc1)C(C)C)C(=O)c1nc2cc(CO)ccc2o1 | 0.66 | 39 | 30 | 46 |  |
| CC(C)[C@H](NC(=O)[C@@H]1CCCN1C(=O)[C@@H](NC(=O)OCc1ccccc1)C(C)C)C(=O)c1nc2cc(CO)ccc2o1 | 2.4 |  |  |  |  |
| CC(C)[C@H](NC(=O)[C@@H]1CCCN1C(=O)[C@@H](NC(=O)OCc1ccccc1)C(C)C)C(=O)c1nc2cc(CO[Si](C)(C)C(C)(C)C)ccc2o1 | 0.43 |  |  |  |  |
| COC(=O)c1ccc2oc(C(=O)[C@@H](NC(=O)[C@@H]3CCCN3C(=O)[C@@H](NC(=O)c3ccc(S(N)(=O)=O)cc3)C(C)C)C(C)C)nc2c1 |  | 30 | 15 | -32 |  |
| CC(C)[C@H](NC(=O)[C@@H]1CCCN1C(=O)[C@@H](NC(=O)c1ccc(C(=O)OC(C)(C)C)cc1)C(C)C)C(=O)c1nc2ccccc2o1 |  |  |  |  | Reduction [4]: 29%; Reduction [5]: -14%; Lw/Bw (Cricetinae gen. sp. [6]): 41 |
| COC(=O)c1ccc(C(=O)N[C@H](C(=O)N2CCC[C@H]2C(=O)N[C@H](C(=O)c2nc3ccccc3o2)C(C)C)C(C)C)cc1 |  | -5 |  |  | Reduction [4]: 17% |
| COC(=O)c1ccc2nc(C(=O)[C@@H](NC(=O)[C@@H]3CCCN3C(=O)[C@@H](NC(=O)c3ccc(C(=O)NS(=O)(=O)c4ccc(Cl)cc4)cc3)C(C)C)C(C)C)oc2c1 |  | 72 |  | 76 |  |
| COC(=O)Cc1ccc2oc(C(=O)[C@@H](NC(=O)[C@@H]3CCCN3C(=O)[C@@H](NC(=O)OCc3ccccc3)C(C)C)C(C)C)nc2c1 | 1.1 |  |  |  |  |
| CC(C)[C@H](NC(=O)[C@@H]1CCCN1C(=O)[C@@H](NC(=O)c1ccc(C(=O)NS(=O)(=O)C(C)C)cc1)C(C)C)C(=O)c1nc2ccccc2o1 | 1.5 | 70 | 68 | 60 |  |
| CC(C)[C@H](NC(=O)[C@@H]1CCCN1C(=O)[C@@H](NC(=O)c1ccc(C(=O)O)cc1)C(C)C)C(=O)c1nc2ccccc2o1 |  | -1 |  |  | Reduction [7]: 49% |
| CC(C)[C@H](NC(=O)[C@@H]1CCCN1C(=O)[C@@H](NC(=O)c1ccc(C(=O)NS(=O)(=O)c2ccccc2)cc1)C(C)C)C(=O)c1nc2ccccc2o1 | 0.5 | 64 | 29 | 58 | Dose interval (Cricetinae gen. sp. [8]): 6 h |
| CC(C)[C@H](NC(=O)[C@@H]1CCCN1C(=O)[C@@H](NC(=O)OCc1ccccc1)C(C)C)C(=O)c1nc2cc(C#N)ccc2o1 | 1.8 |  |  |  |  |
| CC(C)[C@H](NC(=O)[C@@H]1CCCN1C(=O)[C@@H](NC(=O)OCc1ccccc1)C(C)C)C(=O)c1nc2cc(C(=O)O)ccc2o1 | 4.2 |  |  |  |  |
| CC(C)[C@H](NC(=O)[C@@H]1CCCN1C(=O)[C@@H](NC(=O)c1ccc(NC(=O)NS(=O)(=O)c2ccc(Cl)cc2)cc1)C(C)C)C(=O)c1nc2ccccc2o1 |  | 82 |  | 68 | Dose interval (Cricetinae gen. sp. [8]): 6 h |
| CC(C)[C@H](NC(=O)[C@@H]1CCCN1C(=O)[C@@H](NC(=O)c1ccc(C(=O)NS(=O)(=O)c2ccc(Cl)cc2)cc1)C(C)C)C(=O)c1nc2cc(O)ccc2o1 |  | 40 | 38 | 57 |  |
| COC(=O)c1ccc2oc(C(=O)[C@@H](NC(=O)[C@@H]3CCCN3C(=O)[C@@H](NC(=O)OCc3ccccc3)C(C)C)C(C)C)nc2c1 | 0.37 |  |  |  |  |
| COC(=O)c1ccc2oc(C(=O)[C@@H](NC(=O)[C@@H]3CCCN3C(=O)[C@@H](NC(=O)c3ccc(C(=O)NS(=O)(=O)c4ccc(Cl)cc4)cc3)C(C)C)C(C)C)nc2c1 | 0.1 | -32 | 67 | 71 |  |
| CC(C)[C@H](NC(=O)[C@@H]1CCCN1C(=O)[C@@H](NC(=O)c1ccc(S(N)(=O)=O)cc1)C(C)C)C(=O)c1nc2ccccc2o1 |  | -42 |  | -44 |  |
| CC(C)[C@H](NC(=O)[C@@H]1CCCN1C(=O)[C@@H](NC(=O)c1ccc(NC(=O)NS(=O)(=O)c2ccccc2)cc1)C(C)C)C(=O)c1nc2ccccc2o1 | 0.6 | 31 | 63 | 62 |  |
| CC(C)[C@H](NC(=O)[C@@H]1CCCN1C(=O)[C@@H](NC(=O)OCc1ccccc1)C(C)C)C(=O)c1nc2cc(CC(=O)O)ccc2o1 | 4.4 |  |  |  |  |
| CC(C)[C@H](NC(=O)[C@@H]1CCCN1C(=O)[C@@H](NC(=O)c1ccc(C(=O)NS(C)(=O)=O)cc1)C(C)C)C(=O)c1nc2ccccc2o1 | 4.6 | 78 | 87 | 84 |  |
| CC(C)[C@H](NC(=O)[C@@H]1CCCN1C(=O)[C@@H](NC(=O)OCc1ccccc1)C(C)C)C(=O)c1nc2cc(C(=O)ON)ccc2o1 | 1 |  |  |  |  |
| COC(=O)c1ccc2nc(C(=O)[C@@H](NC(=O)[C@@H]3CCCN3C(=O)[C@@H](NC(=O)OCc3ccccc3)C(C)C)C(C)C)oc2c1 | 0.55 |  |  |  |  |
| CC(C)[C@H](NC(=O)[C@@H]1CCCN1C(=O)[C@@H](NC(=O)OCc1ccccc1)C(C)C)C(=O)c1nc2cc(Cl)ccc2o1 | 1.1 |  |  |  |  |
| CC(C)[C@H](NC(=O)[C@@H]1CCCN1C(=O)[C@@H](NC(=O)c1ccc(C(=O)NS(=O)(=O)c2ccc(Cl)cc2)cc1)C(C)C)C(=O)c1nc2cc(C(=O)O)ccc2o1 | 0.65 | 66 | 63 | 94 |  |
| CC(C)[C@H](NC(=O)[C@@H]1CCCN1C(=O)[C@@H](NC(=O)c1ccc(C(=O)NS(=O)(=O)c2ccc(Cl)cc2)cc1)C(C)C)C(=O)c1nc2ccccc2o1 |  | 84 |  | 80 | Dose interval (Cricetinae gen. sp. [8]): 6 h |
